Data set [1] concerns the target Beta-2 adrenergic receptor (Homo sapiens) (UniProt P07550). The experiment in a line: Displacement of [125I]Iodopindolol from beta2 adrenergic receptor at 10 uM. (In general: In a radioligand displacement assay an active substance lowers the binding of a labelled ligand.)
The target of data set [2] is 5-hydroxytryptamine receptor 2B (Homo sapiens) (UniProt P41595). The experiment in a line: Displacement of [3H]LSD from 5-HT2B at 10 uM.
Data set [3] concerns the target T1, D(4) dopamine receptor (Homo sapiens) (UniProt P21917).
T1 sequence (whole entry): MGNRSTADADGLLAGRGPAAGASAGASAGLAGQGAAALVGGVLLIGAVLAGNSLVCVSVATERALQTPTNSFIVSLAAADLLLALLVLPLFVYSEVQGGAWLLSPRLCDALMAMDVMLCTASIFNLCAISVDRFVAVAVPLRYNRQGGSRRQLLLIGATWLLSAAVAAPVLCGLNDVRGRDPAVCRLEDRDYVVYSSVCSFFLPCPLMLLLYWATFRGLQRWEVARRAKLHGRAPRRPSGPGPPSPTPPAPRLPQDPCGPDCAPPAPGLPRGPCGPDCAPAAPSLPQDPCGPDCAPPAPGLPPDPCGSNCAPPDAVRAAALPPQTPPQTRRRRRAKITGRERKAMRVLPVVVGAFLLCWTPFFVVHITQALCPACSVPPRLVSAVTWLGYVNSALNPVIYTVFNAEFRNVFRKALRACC
The experiment in a line: Displacement of [3H]N-methylspiperone from D4 at 10 uM.

For another data set, the target named is Cytochrome P450 2D6 (Homo sapiens, UniProt P10635). The experiment in a line: Inhibition of CYP2D6 up to 10 uM. In kind it is ADME. An outline of the steps:
(§1)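 Percent inhibition of CYP isoforms (CYP1A, CYP2C9, CYP2C19, CYP2D6, CYP3A; CYP1A2 reported) with test compound at concentrations up to 10 μM.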

A short description of data set [4]: Displacement of [3H]DTG from sigma2 receptor at 10 uM.
In data set [5] the target is T2, Muscarinic acetylcholine receptor M5 (Homo sapiens) (UniProt P08912).
T2 sequence (whole entry): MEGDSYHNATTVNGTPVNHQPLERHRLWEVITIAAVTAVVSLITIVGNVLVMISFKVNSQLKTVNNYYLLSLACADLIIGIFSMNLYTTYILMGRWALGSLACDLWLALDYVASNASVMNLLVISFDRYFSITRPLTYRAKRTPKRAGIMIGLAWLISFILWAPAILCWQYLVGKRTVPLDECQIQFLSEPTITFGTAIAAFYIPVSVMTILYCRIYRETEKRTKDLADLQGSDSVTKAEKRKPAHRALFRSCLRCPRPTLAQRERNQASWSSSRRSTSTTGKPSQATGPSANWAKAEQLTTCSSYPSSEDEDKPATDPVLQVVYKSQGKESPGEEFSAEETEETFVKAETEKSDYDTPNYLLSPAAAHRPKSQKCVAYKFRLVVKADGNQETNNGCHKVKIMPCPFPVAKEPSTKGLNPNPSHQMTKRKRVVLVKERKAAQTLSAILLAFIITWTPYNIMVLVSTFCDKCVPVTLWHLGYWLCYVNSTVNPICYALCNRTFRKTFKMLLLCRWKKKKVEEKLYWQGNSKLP
The experiment in a line: Displacement of [3H]QNB from M5 receptor at 10 uM.

The target of data set [6] is 5-hydroxytryptamine receptor 1D (Homo sapiens) (UniProt P28221). The experiment in a line: Displacement of [3H][…] from 5-HT1D at 10 uM.
Data set [7] addresses Sodium-dependent serotonin transporter (Homo sapiens) (UniProt P31645). The experiment in a line: Displacement of [3H]Citalopram from SERT at 10 uM.
The nature of data set [8]: Displacement of [3H]Baclofen from GABA-B at 10 uM.
A short description of data set [9]: Displacement of radioligand from oxytocin receptor. As to conditions: concentration not given here.
The target of the next data set is Cytochrome P450 1A2 (Homo sapiens, UniProt P05177). The experiment in a line: Inhibition of CYP1A2 up to 10 uM. In kind it is ADME. An outline of the steps: as §1
Data set [10] addresses Vasopressin V1a receptor (Homo sapiens) (UniProt P37288). The experiment in a line: Displacement of radioligand from Vasopressin V1A receptor. As to conditions: concentration not given here.
Data set [11] addresses 5-hydroxytryptamine receptor 7 (Homo sapiens) (UniProt P34969). The experiment in a line: Displacement of [3H]LSD from 5-HT7 at 10 uM.
The target in data set [12] is T3, Neuronal acetylcholine receptor; alpha4/beta2 (Homo sapiens, UniProt P17787+P43681). The experiment in a line: Agonist activity at human alpha4beta2 nAChR expressed in SH-EP1 cells assessed as 86Rb+ ion efflux after 9.5 mins by flip-plate technique. In kind it is functional, cell-based. An outline of the steps: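 SH-EP1 human epithelial cells stably transfected with separate human α4 and β2 subunit cDNAs express a mixed population of high-sensitivity (2:3 α4:β2) and low-sensitivity (3:2) α4β2-nAChRs. Cells were kept at low passage (1−26 from frozen stocks). Function was read as 86Rb+ ion flux.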

For data set [13], the target named is D(2) dopamine receptor (Homo sapiens) (UniProt P14416). The experiment in a line: Displacement of [3H]N-methylspiperone from D2 at 10 uM.
The nature of data set [14]: Inhibition of CYP1A up to 10 uM. Type of data set: ADME. An outline of the steps:
as §1

Data set [15] has as its target T3, Neuronal acetylcholine receptor; alpha4/beta2. The experiment in a line: Partial agonist activity at human high sensitive alpha4beta2 nAChR expressed in SH-EP1 cells assessed as 86Rb+ ion efflux by flip-plate technique relative to sazetidine-A. In kind it is functional, cell-based. An outline of the steps: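 86Rb+ ion flux in SH-EP1 cells stably transfected with separate human α4 and β2 subunit cDNAs, expressing a mixture of high- and low-sensitivity α4β2 nAChRs. Cells kept at low passage (1−26). Efficacy at the HS form extrapolated relative to a reference agonist defined as a 100% full agonist.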

Data set [16] addresses 5-hydroxytryptamine receptor 2A (Homo sapiens) (UniProt P28223). The experiment in a line: Displacement of [3H]Ketanserin from 5-HT2A at 10 uM.
Data set [17] addresses Sigma non-opioid intracellular receptor 1 (Homo sapiens) (UniProt Q99720). The experiment in a line: Displacement of [3H]Pentazocine from sigma1 receptor at 10 uM.
The target in data set [18] is T4, Muscarinic acetylcholine receptor M4 (Homo sapiens) (UniProt P08173).
T4 sequence (whole entry): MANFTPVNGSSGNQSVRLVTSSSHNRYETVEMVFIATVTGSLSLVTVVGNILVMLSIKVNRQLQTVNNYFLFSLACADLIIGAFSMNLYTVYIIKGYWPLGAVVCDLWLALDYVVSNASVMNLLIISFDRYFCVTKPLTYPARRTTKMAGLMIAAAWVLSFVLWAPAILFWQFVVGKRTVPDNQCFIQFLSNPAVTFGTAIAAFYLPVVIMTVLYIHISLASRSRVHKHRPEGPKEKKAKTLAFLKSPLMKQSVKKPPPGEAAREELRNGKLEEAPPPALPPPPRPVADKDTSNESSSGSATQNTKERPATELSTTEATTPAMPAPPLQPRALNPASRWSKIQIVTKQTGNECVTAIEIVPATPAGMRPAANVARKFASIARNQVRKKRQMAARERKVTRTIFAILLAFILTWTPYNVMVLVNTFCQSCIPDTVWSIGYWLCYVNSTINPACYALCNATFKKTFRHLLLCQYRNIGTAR
The experiment in a line: Displacement of [3H]QNB from M4 receptor at 10 uM.

Data set [19] has as its target Metabotropic glutamate receptor 5 (Homo sapiens) (UniProt P41594). The experiment in a line: Displacement of [3H]MPEP from mGluR5 at 10 uM.

For orientation: inhibition means the change of the read-out against control, counted positive when it falls. As usually defined, the EC50 is the concentration that produces a half-maximal response.

Sigma non-opioid intracellular receptor 1 (Homo sapiens), sequence (Q99720 whole entry): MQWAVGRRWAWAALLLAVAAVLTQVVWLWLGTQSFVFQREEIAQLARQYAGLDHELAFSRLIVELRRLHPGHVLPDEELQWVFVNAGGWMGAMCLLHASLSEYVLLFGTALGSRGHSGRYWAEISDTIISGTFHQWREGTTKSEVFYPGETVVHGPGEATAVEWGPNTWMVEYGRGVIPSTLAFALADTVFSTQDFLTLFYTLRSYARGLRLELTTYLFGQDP
T3 sequence (P17787 whole entry): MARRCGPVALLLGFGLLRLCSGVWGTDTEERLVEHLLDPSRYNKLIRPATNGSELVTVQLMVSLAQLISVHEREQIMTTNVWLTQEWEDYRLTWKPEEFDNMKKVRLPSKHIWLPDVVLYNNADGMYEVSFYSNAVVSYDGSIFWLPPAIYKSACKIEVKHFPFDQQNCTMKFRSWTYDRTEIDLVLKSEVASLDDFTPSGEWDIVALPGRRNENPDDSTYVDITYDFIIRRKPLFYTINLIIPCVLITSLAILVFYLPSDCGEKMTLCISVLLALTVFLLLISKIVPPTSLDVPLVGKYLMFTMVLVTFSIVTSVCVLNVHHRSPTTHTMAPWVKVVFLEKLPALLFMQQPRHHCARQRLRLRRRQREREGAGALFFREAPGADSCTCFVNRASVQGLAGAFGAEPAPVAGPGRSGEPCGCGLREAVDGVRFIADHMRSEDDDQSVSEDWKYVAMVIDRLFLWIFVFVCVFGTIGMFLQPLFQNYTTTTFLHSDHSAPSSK
T3 sequence (P43681 whole entry): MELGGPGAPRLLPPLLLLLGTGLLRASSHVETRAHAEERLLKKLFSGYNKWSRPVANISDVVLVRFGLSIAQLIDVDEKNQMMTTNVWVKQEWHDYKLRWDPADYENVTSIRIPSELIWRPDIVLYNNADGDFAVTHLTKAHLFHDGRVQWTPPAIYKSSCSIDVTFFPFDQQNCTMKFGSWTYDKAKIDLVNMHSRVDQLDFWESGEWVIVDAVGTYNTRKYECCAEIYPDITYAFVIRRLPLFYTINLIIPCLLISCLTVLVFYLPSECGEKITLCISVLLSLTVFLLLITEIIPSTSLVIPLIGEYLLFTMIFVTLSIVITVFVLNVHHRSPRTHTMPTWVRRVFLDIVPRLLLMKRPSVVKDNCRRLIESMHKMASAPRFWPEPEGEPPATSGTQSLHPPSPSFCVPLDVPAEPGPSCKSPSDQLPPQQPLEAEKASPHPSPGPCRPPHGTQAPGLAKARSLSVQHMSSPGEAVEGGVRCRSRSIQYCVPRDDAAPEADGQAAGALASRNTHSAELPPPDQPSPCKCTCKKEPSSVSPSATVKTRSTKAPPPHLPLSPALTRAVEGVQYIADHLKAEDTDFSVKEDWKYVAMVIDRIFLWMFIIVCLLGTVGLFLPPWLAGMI
5-hydroxytryptamine receptor 7 (Homo sapiens), sequence (P34969 whole entry): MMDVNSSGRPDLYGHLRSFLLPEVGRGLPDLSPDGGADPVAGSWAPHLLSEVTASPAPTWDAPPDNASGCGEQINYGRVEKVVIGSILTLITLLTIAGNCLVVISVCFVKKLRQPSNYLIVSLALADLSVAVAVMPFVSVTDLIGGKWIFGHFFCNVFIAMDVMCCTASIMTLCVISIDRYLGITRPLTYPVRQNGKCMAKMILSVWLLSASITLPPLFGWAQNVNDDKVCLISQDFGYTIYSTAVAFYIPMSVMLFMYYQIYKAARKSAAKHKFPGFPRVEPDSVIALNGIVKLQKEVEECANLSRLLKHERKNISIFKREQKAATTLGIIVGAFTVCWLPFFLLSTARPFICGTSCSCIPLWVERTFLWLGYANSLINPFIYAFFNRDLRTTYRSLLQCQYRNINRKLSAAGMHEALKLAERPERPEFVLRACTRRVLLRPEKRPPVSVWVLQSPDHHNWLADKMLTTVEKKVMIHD
Cytochrome P450 2D6, sequence (P10635 whole entry, canonical isoform): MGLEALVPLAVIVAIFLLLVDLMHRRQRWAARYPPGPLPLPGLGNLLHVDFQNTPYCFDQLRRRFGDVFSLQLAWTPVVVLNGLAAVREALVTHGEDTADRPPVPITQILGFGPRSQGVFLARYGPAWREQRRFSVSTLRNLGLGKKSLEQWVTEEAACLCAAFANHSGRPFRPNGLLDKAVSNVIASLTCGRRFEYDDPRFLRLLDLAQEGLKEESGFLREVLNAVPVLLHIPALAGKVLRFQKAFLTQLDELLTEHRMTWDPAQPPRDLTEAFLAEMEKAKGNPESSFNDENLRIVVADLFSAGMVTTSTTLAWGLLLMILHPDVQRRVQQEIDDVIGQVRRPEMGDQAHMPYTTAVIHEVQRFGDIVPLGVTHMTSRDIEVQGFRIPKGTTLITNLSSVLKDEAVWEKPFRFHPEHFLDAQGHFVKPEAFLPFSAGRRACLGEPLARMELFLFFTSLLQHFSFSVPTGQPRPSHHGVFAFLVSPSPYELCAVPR
D(2) dopamine receptor (Homo sapiens), sequence (P14416 whole entry): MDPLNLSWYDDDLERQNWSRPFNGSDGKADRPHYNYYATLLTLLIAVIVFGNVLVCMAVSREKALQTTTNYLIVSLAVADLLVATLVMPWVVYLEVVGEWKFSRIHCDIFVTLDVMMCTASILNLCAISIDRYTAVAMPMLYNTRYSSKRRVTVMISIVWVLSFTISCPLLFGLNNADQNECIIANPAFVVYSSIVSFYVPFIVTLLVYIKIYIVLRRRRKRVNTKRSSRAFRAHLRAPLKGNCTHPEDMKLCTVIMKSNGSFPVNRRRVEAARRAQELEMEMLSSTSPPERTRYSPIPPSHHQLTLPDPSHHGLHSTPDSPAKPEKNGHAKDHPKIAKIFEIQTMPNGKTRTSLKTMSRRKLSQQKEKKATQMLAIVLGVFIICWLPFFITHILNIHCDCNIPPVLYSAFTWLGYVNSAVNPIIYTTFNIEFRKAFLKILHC
Beta-2 adrenergic receptor (Homo sapiens), sequence (P07550 whole entry, looked up): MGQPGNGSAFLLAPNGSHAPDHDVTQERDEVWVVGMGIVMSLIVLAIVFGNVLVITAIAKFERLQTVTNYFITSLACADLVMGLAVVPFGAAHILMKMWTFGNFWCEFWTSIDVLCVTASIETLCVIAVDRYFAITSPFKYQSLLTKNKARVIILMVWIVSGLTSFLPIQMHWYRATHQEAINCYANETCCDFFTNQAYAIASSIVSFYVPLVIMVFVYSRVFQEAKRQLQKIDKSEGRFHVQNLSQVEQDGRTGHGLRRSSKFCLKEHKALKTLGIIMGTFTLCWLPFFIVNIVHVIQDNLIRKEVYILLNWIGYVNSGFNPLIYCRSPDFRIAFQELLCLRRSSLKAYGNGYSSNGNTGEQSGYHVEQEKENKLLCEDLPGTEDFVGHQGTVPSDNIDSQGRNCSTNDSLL
5-hydroxytryptamine receptor 2B (Homo sapiens), sequence (P41595 whole entry): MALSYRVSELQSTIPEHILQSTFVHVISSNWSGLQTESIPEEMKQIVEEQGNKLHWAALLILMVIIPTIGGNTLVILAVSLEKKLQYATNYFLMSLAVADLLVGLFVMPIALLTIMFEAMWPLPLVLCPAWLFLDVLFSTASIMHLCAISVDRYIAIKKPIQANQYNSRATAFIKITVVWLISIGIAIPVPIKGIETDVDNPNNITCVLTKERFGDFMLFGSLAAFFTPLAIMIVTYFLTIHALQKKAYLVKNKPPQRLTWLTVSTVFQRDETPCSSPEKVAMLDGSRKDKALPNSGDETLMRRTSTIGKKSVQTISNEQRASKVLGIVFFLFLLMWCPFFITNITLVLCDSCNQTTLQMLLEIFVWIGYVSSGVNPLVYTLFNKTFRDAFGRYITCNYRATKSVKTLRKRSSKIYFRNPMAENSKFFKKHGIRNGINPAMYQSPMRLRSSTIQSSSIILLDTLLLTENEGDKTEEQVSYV
Sodium-dependent serotonin transporter (Homo sapiens), sequence (P31645 whole entry, looked up): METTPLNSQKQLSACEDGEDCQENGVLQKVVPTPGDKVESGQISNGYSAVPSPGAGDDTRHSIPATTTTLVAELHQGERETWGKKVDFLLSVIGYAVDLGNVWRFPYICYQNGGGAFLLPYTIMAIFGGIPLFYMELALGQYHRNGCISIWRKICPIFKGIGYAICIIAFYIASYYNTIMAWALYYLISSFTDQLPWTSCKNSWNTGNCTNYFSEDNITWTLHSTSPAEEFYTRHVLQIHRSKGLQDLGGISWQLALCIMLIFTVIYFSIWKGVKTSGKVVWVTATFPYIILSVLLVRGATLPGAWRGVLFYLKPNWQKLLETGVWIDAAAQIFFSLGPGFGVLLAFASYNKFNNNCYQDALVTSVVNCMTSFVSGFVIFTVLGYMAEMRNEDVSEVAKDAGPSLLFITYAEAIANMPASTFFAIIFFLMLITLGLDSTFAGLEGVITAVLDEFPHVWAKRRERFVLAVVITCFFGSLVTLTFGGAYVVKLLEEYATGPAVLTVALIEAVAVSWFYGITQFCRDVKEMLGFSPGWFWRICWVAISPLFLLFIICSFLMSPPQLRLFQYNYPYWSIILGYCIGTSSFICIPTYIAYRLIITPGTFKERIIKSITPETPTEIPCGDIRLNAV
5-hydroxytryptamine receptor 2A (Homo sapiens), sequence (P28223 whole entry): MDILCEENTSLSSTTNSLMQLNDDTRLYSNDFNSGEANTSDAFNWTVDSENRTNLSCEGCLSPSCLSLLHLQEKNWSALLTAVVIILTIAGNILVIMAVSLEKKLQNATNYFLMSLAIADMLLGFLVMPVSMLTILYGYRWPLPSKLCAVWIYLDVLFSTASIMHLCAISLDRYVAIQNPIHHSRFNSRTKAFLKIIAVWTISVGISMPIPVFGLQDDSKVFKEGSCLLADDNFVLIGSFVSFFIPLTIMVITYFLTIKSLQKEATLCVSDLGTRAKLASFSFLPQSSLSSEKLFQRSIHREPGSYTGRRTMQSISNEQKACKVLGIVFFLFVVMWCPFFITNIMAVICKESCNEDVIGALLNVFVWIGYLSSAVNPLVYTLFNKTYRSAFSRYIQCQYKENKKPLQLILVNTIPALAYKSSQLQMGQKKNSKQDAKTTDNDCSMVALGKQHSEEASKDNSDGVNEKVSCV

With `COCC[C@H]1C[C@@H]1c1cncc(OC[C@@H]2CCN2)c1`, the inhibition was 3% in [1]; 24.7% in [2]; 15.8% in data set [3]; 15% in [4]; -1.1% in data set [5]; 1.2% in data set [6]. Further, the inhibition is 39.3% in [7]; 3.2% in data set [8]; -1.4% in data set [9]; 30.5% in [10]; 22.7% in [11]; -1.8% in data set [13]. Besides, the inhibition in data set [16] turned out to be 43.7%; in data set [17], 58.7%; in [18], 0.7%; in data set [19], 5.1%. Also, the figures for the “inhibition (INH)” value (at Cytochrome P450 2D6; against Cytochrome P450 1A2; in [14]) were “<= 25%”, 70% and “<= 25%”, respectively. For the same molecule, the EC50 in data set [12] turned out to be 17.5 nM. Moreover, the Efficacy in data set [15] turned out to be 60%.

Turning to `CNC(=O)OCC[C@H]1C[C@@H]1c1cncc(OC[C@@H]2CCN2)c1`, the inhibition in data set [1] is 22.1%; in data set [2] it was 48.7%; in data set [3], 17%; in data set [4], -4.2%; in [5], -8.7%; in [11], 32.1%. The inhibition was 0.7% in data set [13], 3.9% in data set [17] and 29.2% in data set [18]. In addition, the “inhibition (INH)” value against Cytochrome P450 2D6 was “<= 25%”; against Cytochrome P450 1A2, 80%; in [14] it was “<= 25%”. Moreover, in data set [12], the EC50 was determined as 15.7 nM. The Efficacy in [15] turned out to be 77%.

Regarding `OCC[C@H]1C[C@@H]1c1cncc(OC[C@@H]2CCN2)c1`, the inhibition in [1] was -4.5%; in data set [2] it was 18.2%; in data set [3], 8.3%; in [4] it was 10%; in data set [5], -4.4%; in data set [6], 5.6%. For the same molecule, the inhibition was 42.7% in data set [7]; 8.9% in data set [8]; 9.4% in data set [9]; 29.1% in data set [10]; 24.9% in data set [11]; -7.4% in data set [13]. The inhibition was 34.2% in data set [16], 0.5% in [17], -3.7% in [18] and 9.1% in data set [19]. Further, the “inhibition (INH)” value (at Cytochrome P450 2D6; in data set [14]) was “<= 25%” in each case. The EC50 in [12] was determined as 10.2 nM. In addition, the Efficacy in [15] turned out to be 92%.

Source of the values: ChEMBL document CHEMBL2021777 (J Med Chem, 2012).
